Assay results from ChEMBL document CHEMBL1139198, “Aryl sulfonamido indane inhibitors of the Kv1.5 ion channel” (Bioorg Med Chem Lett, 2007).
≈ marks a conversion by molar mass, not a printed value. Values belong to the compound of their own block, whether it stands above or below them.

What was measured:
Rattus norvegicus [1] = species: Rattus norvegicus; assay: Inhibition of rat calcium channel GH3 at 10 uM
[2] = target: T1, Potassium voltage-gated channel subfamily A member 5 (Homo sapiens, UniProt P22460); assay: Inhibition of Kv1.5 channel mediated delayed rectifier potassium current by patch-clamp technique
T1 sequence (P22460 whole entry): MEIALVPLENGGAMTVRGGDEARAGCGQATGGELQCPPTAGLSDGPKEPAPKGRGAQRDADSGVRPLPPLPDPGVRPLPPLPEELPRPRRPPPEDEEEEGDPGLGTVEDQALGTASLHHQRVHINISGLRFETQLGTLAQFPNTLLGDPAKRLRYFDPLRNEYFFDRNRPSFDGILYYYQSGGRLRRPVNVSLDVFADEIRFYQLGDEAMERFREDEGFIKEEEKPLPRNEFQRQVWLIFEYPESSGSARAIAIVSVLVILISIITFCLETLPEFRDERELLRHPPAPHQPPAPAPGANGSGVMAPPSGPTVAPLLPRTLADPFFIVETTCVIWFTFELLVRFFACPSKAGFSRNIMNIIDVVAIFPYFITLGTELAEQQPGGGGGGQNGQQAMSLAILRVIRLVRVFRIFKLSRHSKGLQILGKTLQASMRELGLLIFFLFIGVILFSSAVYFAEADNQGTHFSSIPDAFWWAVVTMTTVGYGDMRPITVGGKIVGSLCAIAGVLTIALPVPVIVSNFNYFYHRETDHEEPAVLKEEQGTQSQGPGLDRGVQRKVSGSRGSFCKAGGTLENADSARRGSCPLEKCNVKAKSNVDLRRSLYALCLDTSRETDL

[3] = Aqueous solubility of the compound; type: physicochemical; settings: buffer
Summary of the method: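 Crystalline solid; shake-flask method in 50 mM phosphate-buffered saline, pH 6.8; dissolved compound quantified by LC/MS/MS.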

[4] = Clearance in dog at 20 umol/kg, po; type: ADME, organism-based, Canis lupus familiaris; settings: in vivo
[5] = Half life in intra arterial infusion dosed rat at 10 umol/kg; type: ADME, organism-based; settings: in vivo
Canis familiaris = assay: Volume of distribution in dog at 20 umol/kg, po; type: ADME, organism-based, Canis lupus familiaris; settings: in vivo
[6] = target: SCN5A (sodium channel protein type 5 subunit alpha) (Homo sapiens, UniProt Q14524); assay: Inhibition of human SCN5A channel at 10 uM
Chain of SCN5A (sodium channel protein type 5 subunit alpha) (Q14524 whole entry): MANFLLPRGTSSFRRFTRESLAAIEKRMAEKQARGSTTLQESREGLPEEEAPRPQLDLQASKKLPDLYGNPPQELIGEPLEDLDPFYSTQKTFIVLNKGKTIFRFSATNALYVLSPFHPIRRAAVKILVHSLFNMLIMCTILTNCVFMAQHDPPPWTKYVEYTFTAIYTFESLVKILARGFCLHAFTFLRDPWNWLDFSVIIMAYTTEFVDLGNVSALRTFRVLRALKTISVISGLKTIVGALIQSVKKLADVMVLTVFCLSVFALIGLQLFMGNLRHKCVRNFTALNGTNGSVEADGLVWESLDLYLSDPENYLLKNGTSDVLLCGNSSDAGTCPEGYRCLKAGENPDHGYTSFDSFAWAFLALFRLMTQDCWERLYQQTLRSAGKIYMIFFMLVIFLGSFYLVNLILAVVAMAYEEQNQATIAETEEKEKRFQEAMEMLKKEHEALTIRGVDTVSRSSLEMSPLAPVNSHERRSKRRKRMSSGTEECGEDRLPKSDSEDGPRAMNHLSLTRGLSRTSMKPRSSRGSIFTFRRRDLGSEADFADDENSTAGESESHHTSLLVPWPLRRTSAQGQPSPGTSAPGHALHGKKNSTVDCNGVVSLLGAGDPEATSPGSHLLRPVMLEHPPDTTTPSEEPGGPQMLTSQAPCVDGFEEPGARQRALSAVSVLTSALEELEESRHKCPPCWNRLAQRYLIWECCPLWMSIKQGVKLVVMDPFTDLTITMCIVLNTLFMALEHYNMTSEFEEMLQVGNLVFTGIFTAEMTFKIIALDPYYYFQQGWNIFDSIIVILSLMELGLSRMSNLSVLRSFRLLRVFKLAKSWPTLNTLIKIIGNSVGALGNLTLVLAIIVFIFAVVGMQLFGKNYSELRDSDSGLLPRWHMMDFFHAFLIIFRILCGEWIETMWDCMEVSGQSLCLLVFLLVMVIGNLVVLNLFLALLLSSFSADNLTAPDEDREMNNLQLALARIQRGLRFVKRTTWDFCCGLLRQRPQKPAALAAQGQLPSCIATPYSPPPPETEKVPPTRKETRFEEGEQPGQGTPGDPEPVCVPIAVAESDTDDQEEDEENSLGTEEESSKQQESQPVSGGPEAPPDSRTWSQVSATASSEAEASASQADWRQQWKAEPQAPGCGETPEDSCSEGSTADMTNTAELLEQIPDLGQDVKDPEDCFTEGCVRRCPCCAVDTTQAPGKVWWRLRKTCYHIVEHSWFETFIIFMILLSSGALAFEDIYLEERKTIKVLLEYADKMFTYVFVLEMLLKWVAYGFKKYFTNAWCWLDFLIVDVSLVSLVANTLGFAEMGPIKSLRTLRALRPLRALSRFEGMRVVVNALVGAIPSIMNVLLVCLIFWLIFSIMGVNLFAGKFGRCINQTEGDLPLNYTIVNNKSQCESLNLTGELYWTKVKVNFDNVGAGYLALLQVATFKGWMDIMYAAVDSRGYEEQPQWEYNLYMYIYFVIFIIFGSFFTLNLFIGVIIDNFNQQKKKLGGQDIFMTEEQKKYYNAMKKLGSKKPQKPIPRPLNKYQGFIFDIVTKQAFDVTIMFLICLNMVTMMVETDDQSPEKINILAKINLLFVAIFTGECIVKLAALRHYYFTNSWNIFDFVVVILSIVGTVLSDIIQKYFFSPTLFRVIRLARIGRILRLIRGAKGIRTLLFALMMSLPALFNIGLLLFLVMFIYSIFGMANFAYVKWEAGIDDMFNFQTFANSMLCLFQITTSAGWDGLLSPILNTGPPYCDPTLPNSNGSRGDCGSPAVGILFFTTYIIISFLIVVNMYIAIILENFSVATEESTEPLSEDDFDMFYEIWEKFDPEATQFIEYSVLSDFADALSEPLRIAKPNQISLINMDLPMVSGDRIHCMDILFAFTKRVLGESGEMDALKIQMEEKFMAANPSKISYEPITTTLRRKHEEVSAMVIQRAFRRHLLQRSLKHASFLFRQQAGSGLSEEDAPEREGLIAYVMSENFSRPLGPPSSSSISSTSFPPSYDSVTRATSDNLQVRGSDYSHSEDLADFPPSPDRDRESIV

[7] = Oral bioavailability in dog at 20 umol/kg; type: ADME, organism-based, Canis lupus familiaris; settings: in vivo
[8] = Half life in intra arterial infusion dosed dog at 10 umol/kg; type: ADME, organism-based, Canis lupus familiaris; settings: in vivo
[9] = Clearance in rat at 20 umol/kg, po; type: ADME, organism-based; settings: in vivo
hERG (KCNH2) = hERG (KCNH2) (Homo sapiens, UniProt Q12809); assay: Inhibition of hERG at 10 uM; type: toxicity
Chain of hERG (KCNH2) (Q12809 whole entry): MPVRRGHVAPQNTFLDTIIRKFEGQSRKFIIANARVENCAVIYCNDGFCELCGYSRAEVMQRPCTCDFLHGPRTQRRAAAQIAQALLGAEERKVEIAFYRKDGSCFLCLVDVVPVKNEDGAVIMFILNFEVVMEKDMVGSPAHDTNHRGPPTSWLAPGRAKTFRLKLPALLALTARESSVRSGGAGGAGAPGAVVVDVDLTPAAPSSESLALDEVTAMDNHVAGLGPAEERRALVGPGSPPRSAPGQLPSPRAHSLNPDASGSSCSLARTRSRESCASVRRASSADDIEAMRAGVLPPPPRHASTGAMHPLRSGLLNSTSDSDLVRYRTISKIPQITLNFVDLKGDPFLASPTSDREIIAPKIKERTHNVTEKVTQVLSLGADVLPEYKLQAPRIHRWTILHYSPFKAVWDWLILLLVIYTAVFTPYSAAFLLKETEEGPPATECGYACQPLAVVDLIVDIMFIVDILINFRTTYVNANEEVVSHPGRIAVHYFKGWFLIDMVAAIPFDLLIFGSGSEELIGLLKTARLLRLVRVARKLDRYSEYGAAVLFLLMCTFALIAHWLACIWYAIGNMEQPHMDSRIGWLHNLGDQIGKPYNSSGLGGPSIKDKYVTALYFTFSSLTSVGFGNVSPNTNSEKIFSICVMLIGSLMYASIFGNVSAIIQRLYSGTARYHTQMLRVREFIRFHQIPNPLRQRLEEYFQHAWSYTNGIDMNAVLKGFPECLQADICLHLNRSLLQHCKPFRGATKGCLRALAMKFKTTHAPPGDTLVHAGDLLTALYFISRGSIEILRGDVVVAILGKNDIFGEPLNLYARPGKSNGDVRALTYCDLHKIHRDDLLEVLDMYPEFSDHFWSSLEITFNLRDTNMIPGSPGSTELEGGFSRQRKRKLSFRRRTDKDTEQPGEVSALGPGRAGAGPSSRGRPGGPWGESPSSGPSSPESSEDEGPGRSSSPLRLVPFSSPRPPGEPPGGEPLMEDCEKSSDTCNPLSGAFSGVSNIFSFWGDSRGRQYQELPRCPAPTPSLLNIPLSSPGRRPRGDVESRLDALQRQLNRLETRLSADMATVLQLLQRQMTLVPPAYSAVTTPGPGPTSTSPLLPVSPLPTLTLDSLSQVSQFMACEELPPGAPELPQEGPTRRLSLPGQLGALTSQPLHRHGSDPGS

[10] = Oral bioavailability in rat at 20 umol/kg; type: ADME, organism-based; settings: in vivo
Rattus norvegicus [11] = assay: Volume of distribution in rat at 20 umol/kg, po; type: ADME, organism-based; settings: in vivo
[12] = target: T1, Potassium voltage-gated channel subfamily A member 5; assay: Inhibition of Kv1.5 channel mediated delayed rectifier potassium current at 1 uM by patch-clamp technique

SMILES: CCc1ccc(S(=O)(=O)N[C@@H]2c3cc(NC(=O)c4cccc(OC)c4)ccc3C[C@H]2O)cc1 [listing 1 of 2 here]
inhibition (Rattus norvegicus [1]): 27%

SMILES: CCc1ccc(S(=O)(=O)N[C@H]2c3cc(NC(=O)c4cccc(OC)c4)ccc3C[C@@H]2O)cc1
IC50 [2]: 760 nM

SMILES: CCc1ccc(S(=O)(=O)NCc2cccc(NC(=O)c3cccc(OC)c3)c2)cc1
IC50 [2]: 240 nM
solubility ([3]; read-out: Solubility): 0.8 µg/mL (≈ 1.88 µM)

SMILES: CCc1ccc(S(=O)(=O)N[C@@H]2c3ccc(NC(=O)c4cccc(OC)c4)cc3C[C@H]2O)cc1 (racemic)
inhibition [12]: 24%

SMILES: CCc1ccc(S(=O)(=O)N[C@@H]2c3cc(N)ccc3C[C@H]2O)cc1 (racemic)
inhibition [12]: 2%

SMILES: CCc1ccc(S(=O)(=O)N[C@@H]2c3cccc(NC(=O)c4cccc(OC)c4)c3C[C@H]2O)cc1 (racemic)
inhibition [12]: 17%

SMILES: CCc1ccc(S(=O)(=O)N[C@@H]2c3c(cccc3NC(=O)c3cccc(OC)c3)C[C@H]2O)cc1 (racemic)
IC50 [2]: 880 nM

SMILES: CCc1ccc(S(=O)(=O)N[C@@H]2c3cc(NC(=O)c4cccc(OC)c4)ccc3CC[C@H]2O)cc1 (racemic)
IC50 [2]: 440 nM

The next lines start with results.

CL/F [4]: 12 mL/min/kg
half-life [5]: 24 min
Vd (Canis familiaris): 1.4 L/kg
IC50 [2]: 33 nM
bioavailability [7]: 5%
solubility [3]: 1.3 µg/mL (≈ 2.79 µM)
half-life [8]: 90 min
CL/F [9]: 200 mL/min/kg
bioavailability [10]: 1%
Vd (Rattus norvegicus [11]): 4 L/kg
SMILES: CCc1ccc(S(=O)(=O)N[C@@H]2c3cc(NC(=O)c4cccc(OC)c4)ccc3C[C@H]2O)cc1 [listing 2 of 2 here]
inhibition at 10 µM [6]: 15%
inhibition at 10 µM (hERG (KCNH2)): 37%

IC50 [2]: 150 nM
solubility ([3]; read-out: Solubility): < 0.1 µg/mL
SMILES: CCc1ccc(S(=O)(=O)NC2CCc3ccc(NC(=O)c4cccc(OC)c4)cc32)cc1 (racemic)

inhibition [12]: 3%
SMILES: CCc1ccc(S(=O)(=O)N[C@@H]2c3ccccc3C[C@H]2O)cc1 (racemic)

IC50 [2]: 300 nM
SMILES: CCc1ccc(S(=O)(=O)N[C@@H]2c3cc(NC(=O)c4cccc(OC)c4)ccc3C[C@@H]2O)cc1 (racemic)

IC50 [2]: 160 nM
solubility [3]: 2.9 µg/mL (≈ 6.22 µM)
SMILES: CCc1ccc(S(=O)(=O)N[C@@H]2c3cc(NC(=O)c4cccc(OC)c4)ccc3C[C@H]2O)cc1 (racemic)

IC50 [2]: 200 nM
SMILES: CCc1ccc(S(=O)(=O)N[C@@H]2c3cc(NC(=O)c4cccc(OC)c4)ccc3CCC[C@H]2O)cc1 (racemic)
